Screening data: PubChem BioAssay, several laboratories
Shown are actives, neighbours in structure and some others; about 3.4% of the full set was active somewhere.
JNK3 blocker: blocks human JNK3 kinase activity; P53779; purified JNK3 kinase activity, HTS; inhibition, % at 8 µM; actives 0.61% (n = 60,000); AID 746; in the data active means inhibition above about 17%;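 further: 0% = DMSO and 100% = reference inhibitor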
Target sequence (P53779 whole entry, looked up): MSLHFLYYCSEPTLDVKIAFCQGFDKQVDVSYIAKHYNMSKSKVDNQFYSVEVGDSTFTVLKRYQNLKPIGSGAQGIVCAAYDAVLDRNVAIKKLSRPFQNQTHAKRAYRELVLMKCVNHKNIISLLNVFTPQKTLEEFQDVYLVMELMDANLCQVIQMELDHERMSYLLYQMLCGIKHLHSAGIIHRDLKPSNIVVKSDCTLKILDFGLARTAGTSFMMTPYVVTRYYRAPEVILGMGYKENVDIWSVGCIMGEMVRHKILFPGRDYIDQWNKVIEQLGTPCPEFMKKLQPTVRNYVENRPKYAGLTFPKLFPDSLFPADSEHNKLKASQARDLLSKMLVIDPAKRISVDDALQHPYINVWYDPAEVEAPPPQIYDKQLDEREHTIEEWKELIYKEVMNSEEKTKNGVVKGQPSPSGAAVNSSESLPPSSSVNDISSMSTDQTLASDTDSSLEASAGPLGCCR
MKP-1 inh: inhibitors of human MKP-1 phosphatase | P28562 | recombinant MKP-1, OMFP hydrolysis fluorescence | inhibition, %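 (compounds tested at a single concentration somewhere between 10 and 100 µM)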 | actives 0.15% (n = 65,000) | AID 374;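 active means inhibition above about 50%, limit read from the data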;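 further: 0% = DMSO max control wells and 100% = wells with enzyme stopped by NaOH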
SF1 activator: SF-1 (human) activation; CHO-K1 Gal4-SF-1 LBD luciferase reporter; % increase over DMSO SF-1-specific signal; actives 1.9% (n = 65,000); Q13285; activation, % at 10 µM;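 active means activation above the mean activation of all tested compounds plus 3 SD, cut at about 50% in these data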
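Test system: CHO-K1 cells with Gal4–hSF-1 LBD chimera plus Gal4-driven luciferase; Input: 4,000 cells/well; Compound: 10 µM only; Times: 20 h compound treatment, 37 °C; Measured by: steady-glow luciferase luminescence, read after 15 min reagent incubation; Measure: percent activation versus DMSO; Control set: DMSO and mock-transfected background; Replicates: one test per compound.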
Cdc25B block: inhibitors of human Cdc25B phosphatase; P30305; recombinant Cdc25B, OMFP fluorescence Ex485/Em525; inhibition, %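 (compounds tested at 10 µM final in the well)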; actives 0.1% (n = 65,000); in the data active means inhibition above about 50%
Hsp90 inh: displaces geldanamycin probe from tumor Hsp90. NCI-N417 lysate Hsp90, Cy3B-geldanamycin FP displacement. inhibition, % at 30 µM. actives 0.35% (n = 64,000);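 active means inhibition above 50%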;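 further: 0% = tracer plus lysate wells and 100% = tracer alone without lysate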
RORa activator: activators of human nuclear receptor RORA. CHO-K1 Gal4-RORA LBD luciferase reporter, luminescence; percent increase over mock-subtracted basal signal. activation, % at 10 µM. P35398. actives 1.5% (n = 65,000);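 active means activation above the mean of all tested compounds plus 3 SD, cut at about 49% in these data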;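 further: 0% = DMSO-treated RORA cells and 100% = added signal equal to DMSO minus mock-transfected cells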
An asterisk follows results filed as active; / = no result given.

SMILES	JNK3 blocker	MKP-1 inh	SF1 activator	Cdc25B block	Hsp90 inh	RORa activator
COc1cccc(C(=O)NC2CC3CCCC(C2)N3CC(=O)Nc2ccccc2)c1 (configuration not stated)	1	9	-12	7	95*	-6
NC(=O)c1cc(Br)cc2c3c([nH]c12)CCCC3	55*	22	7	3	-4	23
Cc1ccccc1Cn1ccc(NC(=O)c2nc3ncccn3n2)n1	2	19	-8	-16	1	-3
Cc1ccnc(NC(=O)Nc2ccc(F)cc2)c1	4	-5	36	-2	-2	21
CCOC(=O)N1CCC(Nc2nc3ccccc3nc2NS(=O)(=O)c2ccc(Cl)cc2)CC1	-4	39	54*	0	-3	21
O=C(Nc1cccc(OC(=O)c2ccco2)c1)c1ccco1	3	4	7	-10	-4	10
COc1ccc(Nc2nccc3c2nnn3C)cc1	-9	-3	35	3	6	53*
COc1cc(C(=O)NCc2cn3ccsc3n2)cc(OC)c1OC	24*	24	3	-2	-1	-9
CCSc1nnc(-c2ccc(OC)cc2)o1	2	-24	24	26	-2	90*
Cn1cccc1C(=S)N=P(C1CCCCC1)(N1CCOCC1)N1CCOCC1	6	21	-5	1	0	9
N#CCc1nc2n(n1)Cc1ccccc1-2	/	10	5	-10	/	-2
CCc1c(C)nc2cc(-c3ccc(OC)cc3)[nH]n2c1=O	4	3	45	12	-2	58*
COc1ccc(-c2nnc(SCCc3ccccc3)n2N)cc1	-1	-10	18	-3	-3	-3
CCOC(=O)N1CCN(S(=O)(=O)c2ccc(Br)s2)CC1	-2	6	-4	1	1	0
O=c1c2ccccc2nnn1CSc1nnc(COc2ccc(Cl)cc2)n1Cc1ccco1	0	23	56*	-14	-3	-11
COc1ccccc1Nc1nc2ccccc2n1C	-3	-1	35	-11	-2	15
N#CCCC12CCCCC1=Nc1ccccc12 (configuration not stated)	19*	-9	-2	-6	-8	-16
CSc1ccc(-c2nnn(Cc3ccccn3)n2)cc1	0	-4	57*	1	0	56*
COc1ccc(C(=O)CSc2nnc(CNC(=O)c3ccc(OC)c(OC)c3)n2C)cc1	-4	74*	8	-10	1	9
Cc1cnc(NC(=O)c2ccco2)s1	/	7	53*	-8	/	71*
CCCC(=O)Nc1nc2ccc(OC)cc2s1	7	-8	54*	-25	-5	56*
CCOC(=O)C1CCCN(C(=O)c2ccccc2Oc2ccccc2)C1 (configuration not stated)	-5	-3	10	-14	-2	-19
O=C(O)CCC/C=C\C[C@@H]1[C@@H](/C=C/[C@H](O)C2Cc3ccccc3C2)[C@@H](F)C[C@@H]1O	/	/	/	/	0	/
Cc1ccc(-c2noc(-c3ccccc3Br)n2)cc1	-7	6	19	-3	-3	37
Cc1cc(N2CCCCC2)n2ncc(-c3ccccc3)c2n1	0	-13	1	-4	-1	29
SMILES	JNK3 blocker	MKP-1 inh	SF1 activator	Cdc25B block	Hsp90 inh	RORa activator
COc1ccc(-c2nnc(SCc3ccccc3)n2N)cc1	-3	-18	66*	-2	-1	39
CN1CCc2c(cc(O)c(O)c2Cl)C(c2cccc(Cl)c2)C1 (configuration not stated)	/	/	/	/	81*	/
Cn1c(SCC(=O)Nc2cc(=O)n(C)c(=O)n2C)nnc1-c1cccs1	2	7	6	-4	-1	-1
COC(=O)C1(S(=O)(=O)c2cccc3nsnc23)CC1	0	29	15	-2	-3	5
O=C1C=C(N2CCN(C3=CC(=O)CCC3)CC2)CCC1	4	-24	21	3	-1	2
Cc1ccc(-c2cc(C(=O)NCCN3CCOCC3)no2)cc1	6	-4	8	-9	-2	-8
O=C(c1cc2c(=O)n3ccccc3nc2s1)N1CCOCC1	2	6	60*	-15	-6	24
O=C(CCSc1nnnn1-c1ccccc1)N1CCOCC1	/	4	6	5	-2	2
COc1cccc(OCc2nc3ncc(Br)cc3[nH]2)c1	12	-8	76*	-1	-4	60*
CCOc1ccc2nc(N3CCCCCC3)sc2c1	-7	-11	58*	-5	-1	36
CCCC(NS(=O)(=O)c1ccc(Br)cc1)C(=O)O (configuration not stated)	5	11	3	-2	-6	-23
COc1cc(C(=O)Nc2ccc(N(C)C)cc2)cc(OC)c1OC	-14	4	62*	-14	2	84*
COc1ccc2c(=O)c(-c3nc(C)cs3)coc2c1	4	-28	-20	5	2	-33
Cc1ccc2nc(-c3cccnc3)oc2c1	6	-14	33	4	-1	50*
Cc1cc(N2CCN(C(=O)c3ccco3)CC2)n2ncc(-c3ccccc3)c2n1	2	23	65*	6	1	30
Cc1ccc2nc(NCc3ccccc3)[nH]c2c1	-2	-29	68*	2	-1	37
COc1cc(NS(=O)(=O)CC(C)C)c2ncccc2c1	/	/	/	/	1	/
C=CCOn1c(=O)c(-c2cc3ccccc3o2)[n+]([O-])c2ccccc21	-10	-12	77*	-26	1	44
O=C(NCCCN1CCOCC1)c1ccc(CS(=O)(=O)Cc2ccc(Cl)cc2)o1	-4	3	-18	-4	-1	1
CC1(C)CC(=O)CC(C)(C)N1OC(=O)c1ccccn1	-9	4	-2	-7	-1	2
CC(=O)Nc1cccc2c1C(=O)NC2=O	-1	15	-4	45	-6	-13
CCC(CO)Nc1ncnc2c1cnn2-c1ccc(Cl)cc1 (configuration not stated)	1	17	35	3	-2	28
Cc1c(-c2nc(N)nc(Nc3ccc(F)cc3)n2)oc2ccccc12	17	9	78*	-4	-20	74*
O=C(c1ccco1)N1CCN(Cc2nnnn2CCc2ccccc2)CC1	-5	-2	5	-9	0	-36
CCOC(=O)c1c(-c2ccc(OC)cc2)nc2nonc2c1N	2	15	-9	-3	1	-2
Nc1nc(-c2ccccc2)cc(N2CCCCC2)n1	-2	-1	75*	-8	-5	47
COc1cccc(C(=O)NCc2cn3ccsc3n2)c1	16	2	20	-17	-1	2
CC1=C(C(=O)OC(C)C)C(c2cccc(F)c2)N2C(=O)C(C)SC2=N1 (configuration not stated)	5	14	-1	-6	-1	-27
